Measured values reported in ChEMBL document CHEMBL4368918, “Structure-Based Design of Inhibitors Selective for Human Proteasome β2c or β2i Subunits” (J Med Chem, 2019).

Assays:
Homo sapiens [1] = organism: Homo sapiens; test: Selectivity ratio of IC50 for 20S immunoproteasome beta 2 in human Raji cell lysates to IC50 for 20S constitutive proteasome beta 2 trypsin-like activity in human Raji cells; format: cell-based
[2] = target: T1, Proteasome subunit beta type-9 (Homo sapiens, UniProt P28065); test: Inhibition of 20S immunoproteasome beta 1 in human Raji cell lysates after 1 hr by competitive ABPP assay; format: subcellular, Lysate
T1 sequence (P28065 whole entry): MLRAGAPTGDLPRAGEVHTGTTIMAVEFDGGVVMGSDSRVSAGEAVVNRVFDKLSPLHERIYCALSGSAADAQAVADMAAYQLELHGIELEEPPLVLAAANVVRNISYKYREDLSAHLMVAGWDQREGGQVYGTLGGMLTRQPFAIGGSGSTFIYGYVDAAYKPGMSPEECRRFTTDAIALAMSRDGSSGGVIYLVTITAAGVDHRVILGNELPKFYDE
Outline: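 Raji cells were sonicated in 3 volumes of Tris pH 7.5 lysis buffer containing DTT, MgCl₂, sucrose, 2 mM ATP and 0.05% digitonin. Lysate (5 μg protein, in buffer with 2 mM ATP and glycerol) was preincubated with inhibitor for 1 h at 37 °C, then with a cocktail of three fluorescent ABPs for 1 h. […] In-gel fluorescence densitometry was normalized to mock. IC50 came from the mean of three experiments.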

[3] = target: T2, Proteasome subunit beta type-10 (Homo sapiens, UniProt P40306); test: Inhibition of 20S immunoproteasome beta 2 in human Raji cell lysates after 1 hr by competitive ABPP assay; format: subcellular, Lysate
T2 sequence (P40306 whole entry): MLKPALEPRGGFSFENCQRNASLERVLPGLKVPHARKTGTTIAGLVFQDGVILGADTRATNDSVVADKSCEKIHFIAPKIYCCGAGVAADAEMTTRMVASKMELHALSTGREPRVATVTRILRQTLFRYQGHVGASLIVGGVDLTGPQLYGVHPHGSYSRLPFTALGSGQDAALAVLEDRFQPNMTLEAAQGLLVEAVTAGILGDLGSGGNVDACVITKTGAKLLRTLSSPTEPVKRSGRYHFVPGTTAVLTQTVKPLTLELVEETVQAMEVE

[4] = target: T3, Proteasome Macropain subunit MB1 (Homo sapiens, UniProt P28074); test: Inhibition of 20S constitutive proteasome beta 5 chymotrypsin-like activity in human RPMI8226 cell lysates after 1 hr by coomassie brilliant blue staining-based fluorescence assay; format: subcellular, Lysate
T3 sequence (P28074 whole entry): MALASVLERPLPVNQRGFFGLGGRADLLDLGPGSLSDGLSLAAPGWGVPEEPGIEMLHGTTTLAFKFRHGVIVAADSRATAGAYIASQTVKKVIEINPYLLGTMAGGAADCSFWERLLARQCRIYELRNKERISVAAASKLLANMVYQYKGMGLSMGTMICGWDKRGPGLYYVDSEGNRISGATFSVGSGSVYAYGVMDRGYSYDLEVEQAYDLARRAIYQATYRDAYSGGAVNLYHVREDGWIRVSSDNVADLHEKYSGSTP
Outline: (§1)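 Cells at (5–8)×10⁵ cells/mL were exposed to inhibitor for 1 h at 37 °C, washed in PBS and lysed on ice for 1 h in digitonin/ATP buffer. Residual activity was read by cocktail-ABP labeling, SDS-PAGE and fluorescence densitometry relative to mock, with Coomassie staining correcting for loading. IC50 came from three independent experiments.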

Homo sapiens [5] = organism: Homo sapiens; test: Selectivity ratio of IC50 for 20S immunoproteasome beta 2 (unknown origin) to IC50 for 20S constitutive proteasome beta 2 trypsin-like activity (unknown origin)
Homo sapiens [6] = organism: Homo sapiens; test: Selectivity ratio of IC50 for 20S immunoproteasome beta 5 in human Raji cell lysates to IC50 for 20S constitutive proteasome beta 2 trypsin-like activity in human Raji cells; format: cell-based
Homo sapiens [7] = organism: Homo sapiens; test: Selectivity ratio of IC50 for 20S immunoproteasome beta 1 in human Raji cell lysates to IC50 for 20S constitutive proteasome beta 2 trypsin-like activity in human Raji cells; format: cell-based
[8] = target: T4, Proteasome subunit beta type-7 (Homo sapiens, UniProt Q99436); test: Inhibition of 20S constitutive proteasome beta 2 trypsin-like activity in human RPMI8226 cell lysates after 1 hr by coomassie brilliant blue staining-based fluorescence assay; format: subcellular, Lysate
T4 sequence (Q99436 whole entry): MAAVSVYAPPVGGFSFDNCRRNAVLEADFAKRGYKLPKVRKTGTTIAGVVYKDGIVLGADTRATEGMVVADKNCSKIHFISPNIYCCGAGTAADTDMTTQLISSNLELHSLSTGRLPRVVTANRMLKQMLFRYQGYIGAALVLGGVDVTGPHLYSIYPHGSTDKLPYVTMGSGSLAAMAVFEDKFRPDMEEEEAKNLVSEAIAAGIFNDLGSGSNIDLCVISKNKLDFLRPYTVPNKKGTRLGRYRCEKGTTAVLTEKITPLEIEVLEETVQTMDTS

[9] = target: T1, Proteasome subunit beta type-9; test: Inhibition of 20S immunoproteasome beta 1 in human RPMI8226 cell lysates after 1 hr by coomassie brilliant blue staining-based fluorescence assay; format: subcellular, Lysate
Outline: as §1, with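 “Living RPMI-8226 cells were grown in RPMI-1640 with 10% FCS. Cells” for “Cells”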

[10] = target: T2, Proteasome subunit beta type-10; test: Inhibition of 20S immunoproteasome beta 2 (unknown origin) by cell based ABPP assay
Outline: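 Living RPMI-8226 cells, (5–8) ×10^5 cells/mL, exposed to inhibitor 1 h at 37 °C, washed, lysed in digitonin buffer 1 h on ice; residual activity labelled with cocktail ABPs, SDS-PAGE in-gel fluorescence, bands divided by mock, Coomassie staining to correct loading. IC50 from mean of three independent experiments.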

Homo sapiens [11] = organism: Homo sapiens; test: Selectivity ratio of IC50 for 20S constitutive proteasome beta 5 chymotrypsin-like activity in human Raji cell lysates to IC50 for 20S constitutive proteasome beta 2 trypsin-like activity in human Raji cells; format: cell-based
[12] = target: T3, Proteasome Macropain subunit MB1; test: Inhibition of 20S constitutive proteasome beta 5 chymotrypsin-like activity in human Raji cell lysates after 1 hr by competitive ABPP assay; format: subcellular, Lysate
[13] = target: T2, Proteasome subunit beta type-10; test: Inhibition of 20S immunoproteasome beta 2 in human RPMI8226 cell lysates after 1 hr by coomassie brilliant blue staining-based fluorescence assay; format: subcellular, Lysate
[14] = target: T5, Proteasome subunit beta type-8 (Homo sapiens, UniProt P28062); test: Inhibition of 20S immunoproteasome beta 5 in human RPMI8226 cell lysates after 1 hr by coomassie brilliant blue staining-based fluorescence assay; format: subcellular, Lysate
T5 sequence (P28062 whole entry): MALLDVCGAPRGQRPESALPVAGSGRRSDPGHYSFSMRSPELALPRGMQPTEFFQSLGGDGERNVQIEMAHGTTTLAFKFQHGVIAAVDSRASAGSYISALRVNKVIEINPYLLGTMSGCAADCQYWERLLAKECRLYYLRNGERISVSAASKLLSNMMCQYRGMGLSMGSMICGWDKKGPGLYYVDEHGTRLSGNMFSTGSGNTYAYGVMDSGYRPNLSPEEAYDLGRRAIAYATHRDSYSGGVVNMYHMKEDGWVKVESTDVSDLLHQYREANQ
Outline: as §1, with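 “Living RPMI-8226 cells were grown in RPMI-1640 with 10% FCS. Cells” for “Cells”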

[15] = target: T5, Proteasome subunit beta type-8; test: Inhibition of 20S immunoproteasome beta 5 in human Raji cell lysates after 1 hr by competitive ABPP assay; format: subcellular, Lysate
Homo sapiens [16] = organism: Homo sapiens; test: Selectivity ratio of IC50 for 20S constitutive proteasome beta 1 caspase-like activity in human Raji cell lysates to IC50 for 20S constitutive proteasome beta 2 trypsin-like activity in human Raji cells; format: cell-based
[17] = target: T6, Proteasome subunit beta type-6 (Homo sapiens, UniProt P28072); test: Inhibition of 20S constitutive proteasome beta 1 caspase-like activity in human Raji cell lysates after 1 hr by competitive ABPP assay; format: subcellular, Lysate
T6 sequence (P28072 whole entry): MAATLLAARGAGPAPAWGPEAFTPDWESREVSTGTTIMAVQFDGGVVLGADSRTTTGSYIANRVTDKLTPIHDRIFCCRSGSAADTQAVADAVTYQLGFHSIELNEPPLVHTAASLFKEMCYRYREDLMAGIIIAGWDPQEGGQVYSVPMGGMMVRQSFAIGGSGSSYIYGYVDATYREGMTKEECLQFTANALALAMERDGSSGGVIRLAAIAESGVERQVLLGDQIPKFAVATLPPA
Outline: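 Raji cells were sonicated in 3 volumes of Tris pH 7.5 lysis buffer containing DTT, MgCl₂, sucrose, 2 mM ATP and 0.05% digitonin. Lysate (5 μg protein, in buffer with 2 mM ATP and glycerol) was preincubated with inhibitor for 1 h at 37 °C, then with a cocktail of three fluorescent ABPs for 1 h. In-gel fluorescence densitometry was normalized to mock. IC50 came from the mean of three experiments.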

Row | SMILES | Ratio IC50 (Homo sapiens [1]) | IC50 [2] | IC50 [3] | IC50 [4] | Ratio IC50 (Homo sapiens [5]) | Ratio IC50 (Homo sapiens [6]) | Ratio IC50 (Homo sapiens [7]) | IC50 [8] | IC50 [9] | IC50 [10] | Ratio IC50 (Homo sapiens [11]) | IC50 [12] | IC50 [13] | IC50 [14] | IC50 [15] | Ratio IC50 (Homo sapiens [16]) | IC50 [17]
1 | Cc1ncc(C(=O)N[C@@H](CC2CCCCC2)C(=O)N[C@@H](CC(C)C)C(=O)N[C@H](/C=C/S(C)(=O)=O)Cc2ccc(CN)cc2)s1 | 6 | > 100 µM | 420 nM | > 10 µM | 30 | > 1500 | > 1500 | > 10 µM | > 10 µM | 540 nM | > 1500 | > 100 µM | > 10 µM | > 10 µM | > 100 µM | > 1500 | > 100 µM
2 | COC1CCC(C[C@H](NC(=O)c2cnc(C)s2)C(=O)N[C@@H](CC(C)C)C(=O)N[C@H](/C=C/S(C)(=O)=O)Cc2ccc(CN)cc2)CC1 (stereo partly drawn) | 7 | > 100 µM | 3100 nM | > 10 µM | > 4 | > 220 | > 220 | > 10 µM | > 10 µM | > 1000 nM | > 220 | > 100 µM | > 10 µM | > 10 µM | > 100 µM | > 220 | > 100 µM
3 | CC(C)C[C@H](NC(=O)c1cnccn1)C(=O)N[C@@H](CC(C)C)C(=O)N[C@H](/C=C/S(C)(=O)=O)Cc1ccc(CN)cc1 | 17 | > 100 µM | 2900 nM | > 10 µM | 40 | > 600 | > 600 | > 10 µM | > 10 µM | 6500 nM | > 600 | > 100 µM | > 10 µM | > 10 µM | > 100 µM | > 600 | > 100 µM
4 | CC(C)C[C@H](NC(=O)[C@H](Cc1ccccc1)N=[N+]=[N-])C(=O)N[C@@H](CO)C(=O)N[C@H](/C=C/S(C)(=O)=O)Cc1ccc(CN)cc1 | – | > 100 µM | 230 nM | > 10 µM | – | – | – | – | > 10 µM | 525 nM | – | 1.4 µM | > 10 µM | > 10 µM | 2.2 µM | – | > 100 µM
5 | CC(C)C[C@H](NC(=O)[C@H](Cc1ccccc1)N=[N+]=[N-])C(=O)NCC(=O)N[C@H](/C=C/S(C)(=O)=O)Cc1ccc(CN)cc1 | 54 | > 100 µM | 2500 nM | > 10 µM | 224 | 187 | > 2200 | > 10 µM | > 10 µM | 5900 nM | 276 | 8.6 µM | > 10 µM | > 10 µM | 12.7 µM | > 2200 | > 100 µM
